From ChEMBL document CHEMBL1275285, “Synthesis, antimicrobial and anti-inflammatory activities of novel 5-(1-adamantyl)-1,3,4-thiadiazole derivatives” (2010)
≈ marks a conversion by molar mass, not a printed value. Calls of active or inactive are those of the source. The rule behind the calls is not given here.

Key:
Assay type in all cases: functional
Candida albicans [1] = experiment: Antimicrobial activity against Candida albicans IFO 0583 at 100 ug/8 mm disk after 48 hrs by agar disk diffusion method
Procedure, shortened: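 Reference antifungal applied at 100 per 8 mm disc on Mueller-Hinton agar pre-inoculated with C. albicans; 37 °C incubation; inhibition zone diameter measured at 48 h.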

Candida albicans [2] = experiment: Antimicrobial activity against Candida albicans IFO 0583 after 48 hrs; conditions: IFO 0583, 48 h
Procedure, shortened: (§1)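 MIC by two-fold serial dilution in wells, inoculated with microbial suspensions at 10^6 CFU/mL. Incubation was at 36 °C for 24 h (bacteria) or 48 h (C. albicans). MIC was the lowest concentration fully inhibiting visible growth, read by unaided eye.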

Bacillus subtilis [3] = experiment: Antimicrobial activity against Bacillus subtilis IFO 3007 at 200 ug/8 mm disk after 24 hrs by agar disk diffusion method
Procedure, shortened: (§2)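 Agar disc diffusion on Mueller-Hinton agar: 8 mm filter paper discs moistened with compound in DMSO (200 per disc) placed on plates pre-inoculated with each organism; incubated at 37 °C; growth inhibition zone diameter read after 24 h for bacteria, 48 h for C. albicans.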

Pseudomonas aeruginosa [4] = experiment: Antimicrobial activity against Pseudomonas aeruginosa IFO 3448 at 200 ug/8 mm disk after 24 hrs by agar disk diffusion method; procedure, shortened: as §2
Escherichia coli [5] = experiment: Antimicrobial activity against Escherichia coli IFO 3301 at 200 ug/8 mm disk after 24 hrs by agar disk diffusion method; procedure, shortened: as §2
Candida albicans [6] = experiment: Antimicrobial activity against Candida albicans IFO 0583 at 200 ug/8 mm disk after 48 hrs by agar disk diffusion method; procedure, shortened: as §2
Micrococcus luteus [7] = experiment: Antimicrobial activity against Micrococcus luteus IFO 3232 at 200 ug/8 mm disk after 24 hrs by agar disk diffusion method; procedure, shortened: as §2
Staphylococcus aureus [8] = experiment: Antimicrobial activity against Staphylococcus aureus IFO 3060 at 200 ug/8 mm disk after 24 hrs by agar disk diffusion method; procedure, shortened: as §2
Staphylococcus aureus [9] = experiment: Antimicrobial activity against Staphylococcus aureus IFO 3060 after 24 hrs; procedure, shortened: as §1
Pseudomonas aeruginosa [10] = experiment: Antimicrobial activity against Pseudomonas aeruginosa IFO 3448 at 100 ug/8 mm disk after 24 hrs by agar disk diffusion method
Procedure, shortened: (§3)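 Agar disc diffusion on Mueller-Hinton agar. Sterile 8 mm filter-paper discs were moistened with the agent dissolved in DMSO and placed on plates already inoculated with the organism. Plates were incubated at 37 °C, and growth-inhibition zone diameters were measured after 24 h.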

Bacillus subtilis [11] = experiment: Antimicrobial activity against Bacillus subtilis IFO 3007 at 100 ug/8 mm disk after 24 hrs by agar disk diffusion method; procedure, shortened: as §3
Micrococcus luteus [12] = experiment: Antimicrobial activity against Micrococcus luteus IFO 3232 after 24 hrs; procedure, shortened: as §1
Escherichia coli [13] = experiment: Antimicrobial activity against Escherichia coli IFO 3301 at 100 ug/8 mm disk after 24 hrs by agar disk diffusion method; procedure, shortened: as §3
Staphylococcus aureus [14] = experiment: Antimicrobial activity against Staphylococcus aureus IFO 3060 at 100 ug/8 mm disk after 24 hrs by agar disk diffusion method; procedure, shortened: as §3
Bacillus subtilis [15] = experiment: Antimicrobial activity against Bacillus subtilis IFO 3007 after 24 hrs
Procedure, shortened: (§4)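 MIC by two-fold serial dilution in wells inoculated with 10^6 CFU/mL of each organism; incubated at 36 °C for 24 h (bacteria); MIC taken as lowest concentration giving no visible growth by unaided eye.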

Pseudomonas aeruginosa [16] = experiment: Antimicrobial activity against Pseudomonas aeruginosa IFO 3448 after 24 hrs; procedure, shortened: as §4
Micrococcus luteus [17] = experiment: Antimicrobial activity against Micrococcus luteus IFO 3232 at 100 ug/8 mm disk after 24 hrs by agar disk diffusion method; procedure, shortened: as §3
Rattus norvegicus [18] = experiment: Antiinflammatory activity in Sprague-Dawley rat assessed as inhibition of carrageenan-induced paw edema at 40 mg/kg, ip administered 1 hrs before carrageenan challenge relative to untreated control; conditions: route intraperitoneal
Rattus norvegicus [19] = experiment: Antiinflammatory activity in Sprague-Dawley rat assessed as inhibition of carrageenan-induced paw edema at 20 mg/kg, ip administered 1 hrs before carrageenan challenge relative to untreated control; conditions: route intraperitoneal

## Clc1ccccc1C(c1ccccc1)(c1ccccc1)n1ccnc1 [CLOTRIMAZOLE]
Candida albicans [1]
  GI: 21 mm
Candida albicans [2]
  MIC: 2 µg/mL (≈ 5.8 µM)

## S=c1sc(C23CC4CC(CC(C4)C2)C3)nn1Cc1ccc(Cl)cc1
Bacillus subtilis [3]
  growth inhibition (GI): inactive
Pseudomonas aeruginosa [4]
  growth inhibition (GI): inactive
Escherichia coli [5]
  growth inhibition (GI): inactive
Candida albicans [6]
  growth inhibition (GI): inactive
Micrococcus luteus [7]
  growth inhibition (GI): inactive
Staphylococcus aureus [8]
  growth inhibition (GI): inactive

## GENTAMICIN
Staphylococcus aureus [9]
  MIC: 2 µg/mL
Pseudomonas aeruginosa [10]
  GI: 19 mM
Bacillus subtilis [11]
  GI: 25 mM
Micrococcus luteus [12]
  MIC: 2 µg/mL
Escherichia coli [13]
  GI: 20 mM
Staphylococcus aureus [14]
  GI: 26 mM
Bacillus subtilis [15]
  MIC: 2 µg/mL
Pseudomonas aeruginosa [16]
  MIC: 1 µg/mL
Micrococcus luteus [17]
  GI: 18 mM

## CC1(C)S[C@@H]2[C@H](NC(=O)[C@H](N)c3ccccc3)C(=O)N2[C@H]1C(=O)O [AMPICILLIN]
Pseudomonas aeruginosa [10]
  GI: 17 mm
Bacillus subtilis [11]
  GI: 21 mm
Micrococcus luteus [12]; IFO 3232, 24 h
  MIC: 2 µg/mL (≈ 5.72 µM)
Escherichia coli [13]
  GI: 17 mm
Staphylococcus aureus [14]
  GI: 23 mm
Bacillus subtilis [15]; IFO 3007, 24 h
  MIC: 0.5 µg/mL (≈ 1.43 µM)
Pseudomonas aeruginosa [16]; IFO 3448, 24 h
  MIC: 2 µg/mL (≈ 5.72 µM)
Micrococcus luteus [17]
  GI: 19 mm

## S=C(Nc1ccc(Cl)cc1)Nc1nnc(C23CC4CC(CC(C4)C2)C3)s1
Bacillus subtilis [3]
  GI: 20 mm
Pseudomonas aeruginosa [4]
  growth inhibition (GI): inactive
Escherichia coli [5]
  growth inhibition (GI): inactive
Candida albicans [6]
  growth inhibition (GI): inactive
Bacillus subtilis [15]; IFO 3007, 24 h
  MIC: 2 µg/mL (≈ 4.94 µM)
Micrococcus luteus [7]
  GI: 12 mm
Staphylococcus aureus [8]
  GI: 15 mm

## CCN1CCN(Cn2nc(C34CC5CC(CC(C5)C3)C4)sc2=S)CC1
Bacillus subtilis [3]
  GI: 13 mm
Pseudomonas aeruginosa [4]
  growth inhibition (GI): inactive
Escherichia coli [5]
  growth inhibition (GI): inactive
Rattus norvegicus [18]
  inhibition in vivo at 40 mg/kg: 10.6%
Rattus norvegicus [19]
  inhibition in vivo at 20 mg/kg: 11.3%
Candida albicans [6]
  growth inhibition (GI): inactive
Micrococcus luteus [7]
  growth inhibition (GI): inactive
Staphylococcus aureus [8]
  GI: 12 mm

## S=C(Nc1ccccc1)Nc1nnc(C23CC4CC(CC(C4)C2)C3)s1
Bacillus subtilis [3]
  GI: 14 mm
Pseudomonas aeruginosa [4]
  growth inhibition (GI): inactive
Escherichia coli [5]
  growth inhibition (GI): inactive
Candida albicans [6]
  growth inhibition (GI): inactive
Micrococcus luteus [7]
  GI: 15 mm
Staphylococcus aureus [8]
  GI: 13 mm

## O=C(O)Cn1nc(C23CC4CC(CC(C4)C2)C3)sc1=S
Bacillus subtilis [3]
  GI: 22 mm
Pseudomonas aeruginosa [4]
  growth inhibition (GI): inactive
Escherichia coli [5]
  growth inhibition (GI): inactive
Rattus norvegicus [18]
  inhibition in vivo at 40 mg/kg: 32.7%
Rattus norvegicus [19]
  inhibition in vivo at 20 mg/kg: 29.5%
Candida albicans [6]
  GI: 17 mm
Bacillus subtilis [15]; IFO 3007, 24 h
  MIC: 2 µg/mL (≈ 6.44 µM)
Micrococcus luteus [7]
  GI: 16 mm
Staphylococcus aureus [8]
  GI: 18 mm

## O=[N+]([O-])c1ccc(Cn2nc(C34CC5CC(CC(C5)C3)C4)sc2=S)cc1
Bacillus subtilis [3]
  growth inhibition (GI): inactive
Pseudomonas aeruginosa [4]
  growth inhibition (GI): inactive
Escherichia coli [5]
  growth inhibition (GI): inactive
Candida albicans [6]
  growth inhibition (GI): inactive
Micrococcus luteus [7]
  growth inhibition (GI): inactive
Staphylococcus aureus [8]
  growth inhibition (GI): inactive
